Our source for the IC50, Activity and inhibition values is ChEMBL document CHEMBL4138308, “Simultaneous Targeting of RGD-Integrins and Dual Murine Double Minute Proteins in Glioblastoma Multiforme” (J Med Chem, 2018).

One experiment addresses Integrin alpha-5/beta-1 (Homo sapiens, UniProt P05556+P08648). In words: Inhibition of fibronectin binding to soluble alpha5beta1 integrin (unknown origin) after 1 hr by ELISA. Type of experiment: protein-complex assay.
In experiment [1] the target is T1, E3 ubiquitin-protein ligase Mdm2 (Homo sapiens, UniProt Q00987). In words: Displacement of p53 from MDM2 in human U87MG cells incubated for 10 mins by sandwich ELISA method. Type of experiment: cell-based.
Target sequence in this assay (Q00987 whole entry): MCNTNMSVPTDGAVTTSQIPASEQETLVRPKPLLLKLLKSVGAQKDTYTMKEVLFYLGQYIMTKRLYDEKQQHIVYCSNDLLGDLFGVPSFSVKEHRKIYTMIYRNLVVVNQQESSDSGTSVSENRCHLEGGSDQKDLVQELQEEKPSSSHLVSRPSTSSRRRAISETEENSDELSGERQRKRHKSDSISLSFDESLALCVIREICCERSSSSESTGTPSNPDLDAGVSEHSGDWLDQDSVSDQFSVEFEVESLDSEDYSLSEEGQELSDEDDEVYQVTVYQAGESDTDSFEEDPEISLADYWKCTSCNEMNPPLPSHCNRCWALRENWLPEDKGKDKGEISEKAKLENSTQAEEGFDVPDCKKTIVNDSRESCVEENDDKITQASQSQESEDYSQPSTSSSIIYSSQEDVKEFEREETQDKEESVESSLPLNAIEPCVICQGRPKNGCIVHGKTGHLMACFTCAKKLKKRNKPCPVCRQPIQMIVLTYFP
Another experiment has as its target Integrin alpha-V/beta-3 (Homo sapiens, UniProt P05106+P06756). In words: Inhibition of vitronectin binding to human alphaVbeta3 integrin after 1 hr by ELISA. Type of experiment: protein-complex assay. The method, boiled down: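 Plates coated overnight at 4 °C with vitronectin 1.0 μg/mL in carbonate buffer pH 9.6, blocked 1 h with TSB (Ca2+, Mg2+, Mn2+, 1% BSA). Soluble human αvβ3 (final 1.0 μg/mL) with inhibitor (final 0.128–400 nM) 1 h at room temperature; detection by anti-CD51/61 then peroxidase secondary, absorbance 405 nm. Duplicates; IC50 from curve inflection point; internal standard per plate.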

Another experiment deals with T2, Protein Mdm4 (Homo sapiens, UniProt O15151).
T2 sequence (O15151 whole entry): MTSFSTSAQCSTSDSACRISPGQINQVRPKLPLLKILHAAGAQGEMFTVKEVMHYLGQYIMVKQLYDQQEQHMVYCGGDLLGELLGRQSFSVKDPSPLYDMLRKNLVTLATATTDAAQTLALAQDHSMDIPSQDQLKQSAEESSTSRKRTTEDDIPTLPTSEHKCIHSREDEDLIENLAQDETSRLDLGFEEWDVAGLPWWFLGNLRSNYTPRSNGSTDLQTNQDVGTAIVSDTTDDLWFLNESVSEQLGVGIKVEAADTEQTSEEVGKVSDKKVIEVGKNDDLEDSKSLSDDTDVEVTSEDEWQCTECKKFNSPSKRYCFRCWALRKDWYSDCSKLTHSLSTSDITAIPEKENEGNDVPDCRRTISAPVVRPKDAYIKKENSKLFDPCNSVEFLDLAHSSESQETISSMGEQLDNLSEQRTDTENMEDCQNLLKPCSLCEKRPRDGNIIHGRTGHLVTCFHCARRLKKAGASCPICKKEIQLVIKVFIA
In words: Displacement of p53 from MDM4 in human SHSY-5Y cells incubated for 10 mins by sandwich ELISA method. The class given is cell-based.

Experiment [2] relates to T98G. Put plainly: Antiproliferative activity against human T98G cells harboring p53 mutant at micromolar concentration after 72 hrs by MTS assay. Type of experiment: functional, cell-based. The essentials: (§1)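 Cells seeded ~5000 cells/cm2, after 24 h medium replaced with compound in DMSO (DMSO 1% v/v in controls), alone or in combination at 100 nM each, or concentration series (U87MG 1–100 nM). 72 h exposure; proliferation read by MTS, expressed as % of DMSO control (mean ± SEM, N = 3); IC50 from sigmoid dose–response fit.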

The species named for experiment [3] is Homo sapiens. The conditions noted are these: 100 nM.
Experiment [4] is filed under the species Homo sapiens. The conditions noted are these: 100 nM. The source holds these as a separate data set.
The species entered for experiment [5] is Homo sapiens. The settings on record: 100 nM. This is another data set of the same source.
Experiment [6] relates to U-87 MG. In words: Antiproliferative activity against human U87MG cells after 72 hrs by MTS assay.
Experiment [7] is filed under the species Homo sapiens. The conditions noted are these: 100 nM. This is another data set of the same source.
In experiment [8] the test system is T98G. Put plainly: Antiproliferative activity against human T98G cells harboring p53 mutant at nanomolar concentration after 72 hrs by MTS assay. The class given is functional, cell-based. The method, boiled down:
as §1

Experiment [9] is filed under the species Homo sapiens. The conditions noted are these: 100 nM. This is another data set of the same source.
In experiment [10] the test system is U-87 MG. Put plainly: Anti-invasive activity in human U87MG cells at 10 uM after 24 hrs by transwell assay. Type of experiment: functional, U-87MG ATCC. The method, boiled down: (§2)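 U87MG cells suspended in serum-free medium (60,000 cells), treated at 10 μM (each agent at 10 μM when combined), placed in upper chamber of Matrigel-coated (0.32 mg/mL) transwell; lower chamber RPMI with 10% FBS. Invasion 24 h at 37 °C; cells on lower membrane surface fixed with p-formaldehyde, crystal violet stained, counted in five random fields per filter. Mean ± SEM vs DMSO control.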

In experiment [11] the test system is U-87 MG. Put plainly: Antiproliferative activity against human U87MG cells at 100 nM after 72 hrs in presence of alphaVbeta3 inhibitor cilengitide and MDM4 inhibitor SJ-1722550 by MTS assay. The class given is functional, cell-based. The conditions noted are these: U-87MG ATCC. The essentials:
as §1

The subject of experiment [12] is U-87 MG. Put plainly: Antiproliferative activity against human U87MG cells at 100 nM after 72 hrs in presence of alphaVbeta3 inhibitor cilengitide by MTS assay. The class given is functional, cell-based. The conditions noted are these: U-87MG ATCC. The method, boiled down:
as §1

Experiment [13] has as its system U-87 MG. In words: Antiproliferative activity against human U87MG cells at 100 nM after 72 hrs by MTS assay. The class given is functional, cell-based. The settings on record: U-87MG ATCC. The essentials:
as §1

The test system of experiment [14] is U-87 MG. In words: Anti-invasive activity in human U87MG cells at 10 uM after 24 hrs in presence of MDM4 inhibitor SJ-1722550 and alphaVbeta3 inhibitor cilengitide by transwell assay. The conditions noted are these: U-87MG ATCC. The class given is functional, cell-based. The method, boiled down: as §2
Experiment [15] deals with T3, Protein Mdm4 (Homo sapiens) (UniProt O15151).
T3 sequence (whole entry): T2 sequence (O15151 whole entry)
In words: Displacement of p53 from MDM4 in human SHSY-5Y cells at 100 uM incubated for 10 mins by sandwich ELISA method relative to control. Type of experiment: cell-based. The method, boiled down: (§3)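 Native complexes in cell lysates (U87MG for p53/MDM2; SHSY-5Y for p53/MDM4). Compound incubated with lysate 10 min at room temperature, then 90 min in wells precoated with anti-MDM2 or anti-MDM4; blocked with 1% BSA, anti-p53 (1:250) 90 min, HRP secondary 60 min, TMB read at 450 nm. Blanks lacked anti-p53. Mean of three determinations.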

The subject of experiment [16] is U-87 MG. In words: Antiproliferative activity against human U87MG cells at 100 nM after 72 hrs in presence of MDM2 inhibitor nutlin-3 and MDM4 inhibitor SJ-1722550 by MTS assay. The class given is functional, cell-based. The conditions noted are these: U-87MG ATCC. The method, boiled down: as §1
Experiment [17] has as its system U-87 MG. In words: Anti-invasive activity in human U87MG cells at 10 uM after 24 hrs in presence of MDM2 inhibitor nutlin-3 and MDM4 inhibitor SJ-1722550 by transwell assay. The settings on record: U-87MG ATCC. Type of experiment: functional, cell-based. The method, boiled down:
as §2

For experiment [18], the system named is U-87 MG. Put plainly: Antiproliferative activity against human U87MG cells at 100 nM after 72 hrs in presence of MDM2 inhibitor nutlin-3 by MTS assay. The class given is functional, cell-based. The conditions noted are these: U-87MG ATCC. The essentials:
as §1

The target of experiment [19] is T1, E3 ubiquitin-protein ligase Mdm2. Put plainly: Displacement of p53 from MDM2 in human U87MG cells at 100 uM incubated for 10 mins by sandwich ELISA method relative to control. The class given is cell-based. The method, boiled down: as §3
Target sequence in this assay (Q00987 whole entry, looked up): as the sequence (Q00987 whole entry) above

SMILES strings stand for the structures. pIC50: −log10 of the molar value. The source made the active and inactive calls. No cut-off for these calls is given here.

Chain of Integrin alpha-V/beta-3 (P05106 27-788 limits assumed): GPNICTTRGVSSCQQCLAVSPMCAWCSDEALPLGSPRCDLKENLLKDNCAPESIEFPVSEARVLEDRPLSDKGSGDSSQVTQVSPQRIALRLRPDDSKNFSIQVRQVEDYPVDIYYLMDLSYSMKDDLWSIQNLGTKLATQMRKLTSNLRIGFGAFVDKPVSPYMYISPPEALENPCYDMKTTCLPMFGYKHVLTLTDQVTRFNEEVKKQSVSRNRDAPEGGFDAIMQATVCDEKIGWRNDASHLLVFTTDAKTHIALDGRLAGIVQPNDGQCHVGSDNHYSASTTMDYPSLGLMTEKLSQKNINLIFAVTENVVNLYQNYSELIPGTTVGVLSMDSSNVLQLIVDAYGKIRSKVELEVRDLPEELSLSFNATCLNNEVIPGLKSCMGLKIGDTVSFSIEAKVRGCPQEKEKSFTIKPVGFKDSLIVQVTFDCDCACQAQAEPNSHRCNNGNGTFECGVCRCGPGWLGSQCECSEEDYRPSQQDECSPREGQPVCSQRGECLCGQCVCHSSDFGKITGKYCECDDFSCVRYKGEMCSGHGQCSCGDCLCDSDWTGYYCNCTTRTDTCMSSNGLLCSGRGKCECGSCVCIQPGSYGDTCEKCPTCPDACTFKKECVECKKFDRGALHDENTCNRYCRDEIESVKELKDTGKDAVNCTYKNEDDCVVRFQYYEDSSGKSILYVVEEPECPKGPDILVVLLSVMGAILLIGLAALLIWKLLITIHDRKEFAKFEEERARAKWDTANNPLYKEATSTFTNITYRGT
Chain of Integrin alpha-V/beta-3 (P06756 31-889 limits assumed): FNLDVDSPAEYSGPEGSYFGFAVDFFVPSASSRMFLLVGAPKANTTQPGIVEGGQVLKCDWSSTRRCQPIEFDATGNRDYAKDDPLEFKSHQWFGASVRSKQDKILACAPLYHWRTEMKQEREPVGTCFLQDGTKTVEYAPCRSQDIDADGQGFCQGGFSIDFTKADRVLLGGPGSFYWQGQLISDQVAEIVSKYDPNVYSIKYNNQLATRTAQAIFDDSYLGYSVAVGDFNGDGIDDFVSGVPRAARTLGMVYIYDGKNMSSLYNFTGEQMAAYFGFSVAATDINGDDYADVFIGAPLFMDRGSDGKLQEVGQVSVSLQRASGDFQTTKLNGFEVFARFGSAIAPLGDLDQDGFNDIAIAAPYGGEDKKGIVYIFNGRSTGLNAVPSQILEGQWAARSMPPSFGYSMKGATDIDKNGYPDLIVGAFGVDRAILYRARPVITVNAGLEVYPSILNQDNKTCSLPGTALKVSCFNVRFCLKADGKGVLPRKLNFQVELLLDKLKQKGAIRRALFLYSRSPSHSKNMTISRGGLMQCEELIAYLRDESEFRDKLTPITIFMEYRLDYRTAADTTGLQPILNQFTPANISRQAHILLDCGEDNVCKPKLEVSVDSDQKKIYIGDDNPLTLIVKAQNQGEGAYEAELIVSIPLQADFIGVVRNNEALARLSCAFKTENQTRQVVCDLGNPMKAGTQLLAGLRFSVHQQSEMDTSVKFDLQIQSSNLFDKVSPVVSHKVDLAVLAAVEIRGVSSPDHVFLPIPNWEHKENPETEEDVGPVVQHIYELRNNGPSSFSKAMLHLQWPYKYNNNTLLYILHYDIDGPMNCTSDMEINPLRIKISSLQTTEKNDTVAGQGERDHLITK
Chain of Integrin alpha-V/beta-3 (P06756 891-1048 limits assumed): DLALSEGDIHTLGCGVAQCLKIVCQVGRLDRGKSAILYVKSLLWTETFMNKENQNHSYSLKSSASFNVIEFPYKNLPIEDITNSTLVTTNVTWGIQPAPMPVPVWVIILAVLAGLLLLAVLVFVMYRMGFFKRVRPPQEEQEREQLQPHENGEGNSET
Chain of Integrin alpha-5/beta-1 (P05556 21-798 limits assumed): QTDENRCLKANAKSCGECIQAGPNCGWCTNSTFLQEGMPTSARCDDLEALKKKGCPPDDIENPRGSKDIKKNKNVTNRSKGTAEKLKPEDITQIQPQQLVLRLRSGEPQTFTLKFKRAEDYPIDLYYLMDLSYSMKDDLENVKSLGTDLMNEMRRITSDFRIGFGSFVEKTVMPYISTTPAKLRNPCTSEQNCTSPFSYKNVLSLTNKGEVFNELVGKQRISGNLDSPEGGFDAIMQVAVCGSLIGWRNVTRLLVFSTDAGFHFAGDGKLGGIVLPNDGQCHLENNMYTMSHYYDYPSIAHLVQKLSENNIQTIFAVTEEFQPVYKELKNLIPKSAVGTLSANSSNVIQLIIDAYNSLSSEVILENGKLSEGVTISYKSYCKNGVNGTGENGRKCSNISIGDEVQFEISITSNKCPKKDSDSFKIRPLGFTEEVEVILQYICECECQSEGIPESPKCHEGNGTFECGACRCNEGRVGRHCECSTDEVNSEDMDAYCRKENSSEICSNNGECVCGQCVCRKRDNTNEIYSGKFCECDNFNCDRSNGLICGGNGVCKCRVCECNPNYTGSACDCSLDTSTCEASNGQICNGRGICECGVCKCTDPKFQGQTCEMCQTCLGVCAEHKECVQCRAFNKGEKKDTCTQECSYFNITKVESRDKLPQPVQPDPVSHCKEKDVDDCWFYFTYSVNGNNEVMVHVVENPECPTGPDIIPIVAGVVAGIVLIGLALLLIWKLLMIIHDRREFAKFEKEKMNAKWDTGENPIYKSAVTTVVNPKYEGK
Chain of Integrin alpha-5/beta-1 (P08648 42-894 limits assumed): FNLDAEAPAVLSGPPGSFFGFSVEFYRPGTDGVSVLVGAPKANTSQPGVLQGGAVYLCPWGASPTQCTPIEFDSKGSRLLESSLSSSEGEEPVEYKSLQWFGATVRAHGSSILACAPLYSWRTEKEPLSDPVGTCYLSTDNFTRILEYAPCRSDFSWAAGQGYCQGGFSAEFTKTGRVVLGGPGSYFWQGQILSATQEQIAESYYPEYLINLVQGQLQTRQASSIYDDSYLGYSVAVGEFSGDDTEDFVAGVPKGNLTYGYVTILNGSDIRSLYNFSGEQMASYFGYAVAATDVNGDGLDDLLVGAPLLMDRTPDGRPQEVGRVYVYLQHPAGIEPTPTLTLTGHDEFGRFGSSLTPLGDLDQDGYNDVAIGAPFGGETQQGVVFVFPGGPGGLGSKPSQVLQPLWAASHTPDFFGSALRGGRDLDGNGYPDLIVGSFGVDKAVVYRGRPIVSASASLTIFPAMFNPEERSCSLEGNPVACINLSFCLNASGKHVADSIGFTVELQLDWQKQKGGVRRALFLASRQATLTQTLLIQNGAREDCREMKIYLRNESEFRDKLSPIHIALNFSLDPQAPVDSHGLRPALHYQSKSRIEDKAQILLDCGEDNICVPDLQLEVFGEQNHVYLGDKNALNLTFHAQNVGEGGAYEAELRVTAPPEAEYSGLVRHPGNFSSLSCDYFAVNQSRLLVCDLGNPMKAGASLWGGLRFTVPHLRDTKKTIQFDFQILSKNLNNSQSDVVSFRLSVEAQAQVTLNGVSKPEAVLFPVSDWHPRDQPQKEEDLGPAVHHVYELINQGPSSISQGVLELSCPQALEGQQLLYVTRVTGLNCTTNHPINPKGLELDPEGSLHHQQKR
Chain of Integrin alpha-5/beta-1 (P08648 895-1049 limits assumed): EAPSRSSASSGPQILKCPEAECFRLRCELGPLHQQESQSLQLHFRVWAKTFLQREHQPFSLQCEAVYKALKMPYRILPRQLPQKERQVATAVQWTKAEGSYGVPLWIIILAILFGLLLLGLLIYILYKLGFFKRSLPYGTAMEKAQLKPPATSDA

For the molecule `N=C(N)Nc1cccc(C(=O)NCC(=O)N[C@@H](CC(=O)O)C(=O)NCc2ccccc2)c1`, the results for the pIC50 (on Integrin alpha-5/beta-1; in experiment [1]; on Integrin alpha-V/beta-3) were 7.51, below 6.00 and 9.10, respectively.
For `C[C@H](NC(=O)[C@H](CC(=O)O)NC(=O)CNC(=O)c1cccc(NC(=N)N)c1)c1ccccc1`, the pIC50 at Integrin alpha-5/beta-1 is 7.70; at Integrin alpha-V/beta-3, 9.04.
As for `COc1ccc(CNC(=O)[C@H](CC(=O)O)NC(=O)CNC(=O)c2cccc(NC(=N)N)c2)cc1`, the pIC50 on Integrin alpha-5/beta-1 is 7.40; at Protein Mdm4 it was below 6.00; on Integrin alpha-V/beta-3, 8.92.
In the case of `N=C(N)Nc1cccc(C(=O)NCC(=O)N[C@@H](CC(=O)O)C(=O)NC(c2ccccc2)c2ccccc2)c1`, the figures for the pIC50 at Integrin alpha-5/beta-1, at Integrin alpha-V/beta-3 and in the experiment with U-87 MG [6] were 7.66, 8.85 and 6.94, respectively. In the experiment with T98G [2], the outcome was Active. For the same molecule, the inhibition entry in the experiment listed under Homo sapiens [3], in the experiment listed under Homo sapiens [4], in the experiment filed under Homo sapiens [7] and in the experiment filed under Homo sapiens [9] was “Active” throughout. Further, the inhibition result in the experiment filed under Homo sapiens [5] was “inactive”. The outcome in the experiment on T98G [8] was inactive. Moreover, the Activity in the experiment with U-87 MG [10] is 80%.
As to `N=C(N)Nc1cccc(C(=O)NCC(=O)N[C@@H](CC(=O)O)C(=O)NCC(c2ccccc2)c2ccccc2)c1`, the pIC50 on Integrin alpha-5/beta-1 is 7.66; in experiment [1], below 6.00; at Integrin alpha-V/beta-3, 9.04.
Consider `COc1ccc(C2=N[C@H](c3ccc(Cl)cc3)[C@H](c3ccc(Cl)cc3)N2C(=O)N2CCNC(=O)C2)c(OC(C)C)c1`, for which the outcome in the experiment with U-87 MG [11], in the experiment on U-87 MG [12] and with U-87 MG [14] was Active. Moreover, the outcome with U-87 MG [13] and with U-87 MG [10] (U-87MG ATCC) was inactive.
For the molecule `N=C(N)Nc1cccc(C(=O)NCC(=O)N[C@@H](CC(=O)O)C(=O)NCCc2ccc3ccccc3c2)c1`, the pIC50 is 7.12 at Integrin alpha-5/beta-1 and 8.66 on Integrin alpha-V/beta-3.
For the molecule `CC(C)[C@H]1C(=O)N[C@@H](CCCNC(=N)N)C(=O)NCC(=O)N[C@@H](CC(=O)O)C(=O)N[C@H](Cc2ccccc2)C(=O)N1C`, the results for the inhibition in experiment [15] and in [19] were 2.6% and 14.1%, respectively. For the same molecule, the outcome in the experiment on U-87 MG [13] was inactive. Moreover, the outcome in the experiment on U-87 MG [16], in the experiment on U-87 MG [17], in the experiment with U-87 MG [18] and with U-87 MG [10] (U-87MG ATCC) was Active.
